Assay outcomes from PubChem BioAssay.
G6PDH CS = inhibits Leuconostoc G6PDH, flagging false hits in G6PDH-based assays; Purified L. mesenteroides G6PDH, diaphorase/resazurin coupled fluorescence, 45 min; inhibition, % at 5 µM; AID 1020; hit rate 0.12% among 200,000; in the data active = inhibition above about 50%
Tb hexokinase = T. brucei hexokinase 1 inhibition | AID 1430 | inhibition, % at 10 µM | recombinant TbHK1, G6PDH-coupled NADH A340 | hit rate 0.11% among 220,000;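 active = inhibition of 50% or more in the single-dose primary screen; inactive = inhibition below 50%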
PfG6PD inh = PfG6PD (Plasmodium falciparum) enzyme inhibition; PfGluPho enzyme, NADPH resazurin-diaphorase fluorescence; inhibition, % at 20 µM; hit rate 0.78% among 350,000; AID 504690;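 active = inhibition reaching at least a set limit at 20 µM in the primary screen, cut at about 59% in these data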;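 also: 0% = DMSO wells with substrate and 100% = DMSO wells lacking glucose-6-phosphate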
Diaph inh CS = inhibits diaphorase or chemically oxidizes, flagging diaphorase assay artifacts; diaphorase resazurin-to-resorufin fluorescence, NADH, 16 min; bacterial (C. kluyveri) enzyme, not human; inhibition, % at 20 µM; hit rate 0.69% among 190,000; AID 1217;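 active = primary screen inhibition at 20 µM above a set limit, cut at about 50% in these data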;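 also: plate controls were DMSO with full reaction for no effect and wells lacking NADH for full effect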
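Assay system: diaphorase enzyme from Clostridium kluyveri. Quantity: enzyme working solution with 0.14 U/mL diaphorase. Schedule: reaction incubation of 16 min at room temperature. Technique: resorufin fluorescence, excitation 544 nm, emission 590 nm. Controls: No-NADH positive control and DMSO neutral control.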
HKDC1 inh = inhibitors of human hexokinase HKDC1 | AID 493160 | recombinant HKDC1, G6PDH/diaphorase resazurin coupled fluorescence | Q2TB90 | hit rate 0.16% among 340,000 | inhibition, % at 20 µM;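 active = inhibition above about 35% when tested at 20 µM, limit read from the data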;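 also: plate controls were DMSO wells with enzyme for no effect and DMSO wells lacking enzyme for full effect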
Target sequence (Q2TB90 whole entry, looked up): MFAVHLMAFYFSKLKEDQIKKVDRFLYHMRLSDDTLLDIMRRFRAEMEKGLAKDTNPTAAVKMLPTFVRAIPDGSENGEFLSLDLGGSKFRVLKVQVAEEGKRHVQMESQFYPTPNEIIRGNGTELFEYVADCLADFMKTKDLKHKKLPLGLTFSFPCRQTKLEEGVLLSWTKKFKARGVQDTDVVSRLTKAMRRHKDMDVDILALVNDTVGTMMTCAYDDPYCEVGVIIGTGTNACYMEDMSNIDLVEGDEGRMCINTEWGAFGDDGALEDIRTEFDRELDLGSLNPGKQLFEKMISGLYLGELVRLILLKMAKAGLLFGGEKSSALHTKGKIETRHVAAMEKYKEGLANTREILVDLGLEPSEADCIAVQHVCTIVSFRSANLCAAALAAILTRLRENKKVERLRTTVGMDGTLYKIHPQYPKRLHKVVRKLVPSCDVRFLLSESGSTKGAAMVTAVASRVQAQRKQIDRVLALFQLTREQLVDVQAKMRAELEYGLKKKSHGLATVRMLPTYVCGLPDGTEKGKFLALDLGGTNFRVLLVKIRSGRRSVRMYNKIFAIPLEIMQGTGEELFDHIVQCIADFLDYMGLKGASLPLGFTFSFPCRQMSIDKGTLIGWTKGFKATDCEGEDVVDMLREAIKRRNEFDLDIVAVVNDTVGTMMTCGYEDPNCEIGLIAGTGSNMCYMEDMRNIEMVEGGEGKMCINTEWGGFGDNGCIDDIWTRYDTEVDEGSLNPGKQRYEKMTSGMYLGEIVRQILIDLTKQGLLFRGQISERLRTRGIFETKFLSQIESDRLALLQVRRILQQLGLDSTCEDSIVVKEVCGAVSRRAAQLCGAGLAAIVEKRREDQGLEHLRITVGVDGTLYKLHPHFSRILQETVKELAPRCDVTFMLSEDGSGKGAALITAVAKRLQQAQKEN
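System: Recombinant HKDC1 hexokinase | Amount: HKDC1 at 5 µg/mL | Reagent: Glucose with 1 mM ATP | Doses: Single 20 µM dose | Incubation: Reaction time 90 min, room temperature, protected from light | Signal: Coupled resazurin fluorescence, excitation 525 nm, emission 613 nm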
PfGluPho conf = confirmation of Plasmodium falciparum G6PD inhibitors. hit rate 34% among 2,400. inhibition, % at 20 µM. recombinant PfGluPho, NADPH-diaphorase-resazurin fluorescence. shares compounds with PfG6PD inh. AID 504753;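 active = inhibition of at least 50% at 20 µM in any single replicate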;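 also: 0% = DMSO with substrate and 100% = DMSO lacking glucose-6-phosphate substrate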
Diaph ctr 10uM = counter-screen for P. falciparum G6PD inhibitors: diaphorase inhibitors, oxidizers. inhibition, % at 20 µM. AID 504862. shares compounds with PfG6PD inh. hit rate 39% among 820. diaphorase-coupled resazurin reduction, fluorescence, NADPH 10 uM;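 active = average inhibition reaching 50% or more with the compound at 20 µM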;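 also: resorufin red fluorescence formed as diaphorase reduces resazurin using NADPH; 0% = DMSO with enzyme and 100% = DMSO without enzyme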
Diaphorase 30uM = diaphorase inhibition or oxidation at 30 uM NADPH | AID 504863 | hit rate 29% among 820 | inhibition, % at 20 µM | shares compounds with PfG6PD inh | Diaphorase/resazurin coupled assay, resorufin fluorescence;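 active = inhibition averaging 50% or more, tested at 20 µM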;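 also: 0% = DMSO with enzyme and 100% = DMSO wells lacking diaphorase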
The depositor's hits bear a star; nt = no result given. Only some compounds are listed: those with a hit (about 1.2% of all), similar ones and a draw of the others.

SMILES	G6PDH CS	Tb hexokinase	PfG6PD inh	Diaph inh CS	HKDC1 inh	PfGluPho conf	Diaph ctr 10uM	Diaphorase 30uM
O=C(O)c1cccc(N2C(=O)C=CC2=O)c1	nt	nt	76*	nt	nt	76*	14	13
CNC(=O)C1CC(=O)N(c2ccc(OCC(=O)Nc3ccc(F)cc3)cc2)C1 (stereo not drawn)	nt	nt	7	nt	3	nt	nt	nt
O=C(/C=C/c1ccccc1)NC(NC(=S)Nc1ccc(Cl)cc1Cl)C(Cl)(Cl)Cl (stereo not drawn)	-8	-1	62*	20	-6	21	nt	nt
COc1cccc(-c2c(C(=O)N/N=C/c3ccc(C)s3)nnn2-c2nonc2N)c1	nt	nt	98*	nt	1	50*	65*	42
CCn1c(C)nc2cc(C(=O)OC(C(F)(F)C(F)F)C(F)(F)C(F)F)ccc21	-19	-9	61*	27	-1	15	nt	nt
C[C@H]1CN([C@@H](C)CO)C(=O)c2cc(Br)cnc2O[C@H]1CN(C)C(=O)Cc1ccccn1	nt	nt	12	nt	nt	nt	nt	nt
COc1ccc(C(CNC(=O)CCNS(=O)(=O)c2ccc(C)cc2)N2CCOCC2)cc1 (stereo not drawn)	nt	nt	12	nt	-5	nt	nt	nt
O=C(/C=C/C(Cl)(Cl)Cl)Nc1ccc(Cl)cc1	nt	nt	96*	nt	2	18	nt	nt
O=c1c(-c2ccccc2)c[nH]n1-c1cccc([N+](=O)[O-])c1	4	7	52	12	-6	nt	nt	nt
CC(C)NC[C@H](O)c1ccc(O)c(O)c1	nt	nt	33	nt	-2	nt	nt	nt
Cc1nnc(SCC(=O)NC2CCCC2)n1C(C)C	nt	nt	9	nt	9	nt	nt	nt
N#C/C(=C/c1ccc(N2CCOCC2)o1)c1ccc(Br)cc1	4	-12	80*	31	2	28	nt	nt
Cc1onc(-c2c(Cl)cccc2Cl)c1COC(=O)c1ccc(Cl)cc1[N+](=O)[O-]	nt	6	19	nt	1	nt	nt	nt
Cc1c2cc[n+](CCN3CCCCC3)cc2c(C)c2c1[nH]c1ccc(O)cc12	nt	nt	87*	nt	20	12	nt	nt
Fc1ccc(NC(=S)Nc2cccc3ccccc23)cc1F	nt	nt	34	nt	8	nt	nt	nt
O=C(Nc1sc2c(c1C(=O)O)CCC2)c1cccc(Cl)c1	nt	nt	62*	nt	5	35	nt	nt
C#CCOCCOCCOCCNc1nc(N2CCN(C(=O)CCCCCCCCCCNC(=O)[C@H](CCCCN)n3cc(CCO)nn3)CC2)nc(N2CCN(C(=O)CCCCCCCCCCNC(=O)[C@H](CCCCN)n3cc(C[C@@H](C)CC)nn3)CC2)n1	nt	nt	77*	nt	3	12	nt	nt
NC(=O)/C=C/C(=O)Nc1ccc(Cl)cc1	-1	1	-1	18	-4	nt	nt	nt
O=C(Cn1c(=O)n(CCC(=O)N2CCCCC2)c(=O)c2sccc21)NCc1ccccc1	nt	nt	-9	nt	-5	nt	nt	nt
CCOc1ccccc1/C=N/NC(=O)c1ccc(Cn2cc([N+](=O)[O-])cn2)o1	2	-28	61*	14	-2	35	nt	nt
CCCCCC(=O)N1C[C@@H](O)[C@H](n2cc(COC(=O)c3ccccc3)nn2)C[C@@H]1c1ccc(Cl)cc1	nt	nt	1	nt	nt	nt	nt	nt
CN(Cc1ccccc1)C(=O)CCn1c(=O)oc2ccccc21	1	0	-1	7	-8	nt	nt	nt
Cn1c(=O)c2c(ncn2CCOc2ccc(F)cc2)n(C)c1=O	nt	nt	-4	nt	-7	nt	nt	nt
Cc1ccc(S(=O)(=O)Nc2nc(C)c(C(=O)N/N=C/c3ccccc3)s2)cc1	3	-4	76*	12	-6	67*	62*	48
N=c1n(CCN2CCCCC2)c2ccccc2n1CC(=O)c1ccc(Cl)c(Cl)c1	nt	1	93*	nt	-3	4	nt	nt
SMILES	G6PDH CS	Tb hexokinase	PfG6PD inh	Diaph inh CS	HKDC1 inh	PfGluPho conf	Diaph ctr 10uM	Diaphorase 30uM
O=C1SC(SC(=Nc2ccccc2)Nc2ccccc2)C(=O)N1c1ccccc1 (stereo not drawn)	3	1	60*	24	-8	19	nt	nt
Fc1ccc(C2C3=C(Nc4ncnn42)c2ccccc2OC3c2ccncc2)cc1 (stereo not drawn)	0	-15	61*	34	5	21	nt	nt
O=C(NCCc1ccccc1)c1ccc2c(c1)S(=O)(=O)N=C1CCCCCN12	nt	nt	9	nt	3	nt	nt	nt
COc1ccc(-c2c3c([nH]c(=S)c2C#N)CCC3)cc1	-17	-2	64*	11	3	42	nt	nt
O=C(COc1ccc(Cl)cc1)N1CCN(S(=O)(=O)c2cc(F)ccc2F)CC1	nt	nt	-14	nt	nt	nt	nt	nt
CCN(CC)c1ccc(NC(=S)NCC2CCCO2)cc1 (stereo not drawn)	1	-1	19	18	3	nt	nt	nt
O=C(Nc1ccc(OCC(F)(F)C(F)F)c(C(F)(F)F)c1)c1ccc(Cl)cc1	nt	8	86*	nt	3	-2	nt	nt
COc1cccc(C(=O)Nc2nnc(S(=O)(=O)N(C)Cc3ccccc3)s2)c1	nt	nt	88*	nt	10	77*	62*	39
NC(=S)N/N=C/c1ccc(/C=N/NC(N)=S)cc1	nt	-66	-7	nt	23	nt	nt	nt
CN(Cc1ccco1)S(=O)(=O)c1nnc(NC(=O)c2ccc(F)cc2)s1	nt	nt	98*	nt	-5	83*	72*	55*
O=C(Cn1ccccc1=S)c1ccc(Cl)c(Cl)c1	nt	nt	9	nt	11	nt	nt	nt
N#CC(=C=[N-])c1nc2ccccc2nc1-[n+]1cccc(NC(=O)c2cccs2)c1	nt	16	-8	nt	4	nt	nt	nt
COc1ccc(-c2nc3ccccc3c(=O)n2NC(=S)N(C)C)cc1	0	-6	80*	18	-19	44	nt	nt
O=c1c(Br)ccc(Br)cc1Br	nt	nt	66*	nt	32	45	nt	nt
CC(=O)Nc1cc2c(cc1[N+](=O)[O-])-c1ccccc1C2O (stereo not drawn)	nt	nt	81*	nt	8	83*	34	6
Cc1ccc(S(=O)(=O)Nc2ccc(NC(=O)c3c(F)c(F)c(F)c(F)c3F)cc2)cc1	-1	1	23	34	8	nt	nt	nt
COc1ccc(C(=O)C2CCCN(C3Cc4ccccc4C3)C2)c(OC)c1 (stereo not drawn)	7	2	3	nt	-1	nt	nt	nt
O=C(CNC(=O)C(c1ccccc1)c1ccccc1)OCC(=O)c1cccs1	4	13	-9	5	-1	nt	nt	nt
Cc1ccc2nc(Cl)c(/C=N/Nc3ccc(C(=O)O)cc3)cc2c1	nt	-11	60*	nt	10	32	nt	nt
CCCN(CC(=O)Nc1ccc(F)c(F)c1F)C(=O)c1cc([N+](=O)[O-])ccc1N1CCOCC1	nt	nt	13	nt	-2	nt	nt	nt
Cc1ccc(C)c(-n2sc3ccc(F)cc3c2=O)c1	nt	nt	115*	nt	4	107*	-25	-27
O=C(CCCc1ccncc1)c1ccccc1	nt	nt	-17	nt	11	nt	nt	nt
CC(C)CC1C(=O)N(Cc2cn(CCC3OCCCO3)nn2)CCS(=O)(=O)N1Cc1ccc(-c2ccncc2)cc1 (stereo not drawn)	nt	nt	18	nt	nt	nt	nt	nt
CNC(=O)N1CCC(C(=O)c2c(C)c(C)c(C)c(C)c2C)CC1	nt	nt	-2	nt	-4	nt	nt	nt
COc1ccccc1N1CCN(/N=C/c2cc(OC)c(O)c(OC)c2)CC1	2	13	76*	16	-1	7	nt	nt
Cc1ccc(C)c(NC(=O)CN2C(=O)NC(CCc3ccccc3)C2=O)c1 (stereo not drawn)	nt	nt	-12	nt	-6	nt	nt	nt
CN(C)c1cccc2c1c(NC(=O)c1ccc(Cl)cc1)nn2C	nt	-12	103*	nt	8	73*	31	52*
